For one data set, the system named is P. aeruginosa 19660_Xen5. In words: Time-kill bactericidal activity, bioluminescence. The format is cell-based, Pseudomonas aeruginosa. The settings on record: Fig. 2. A digest of the protocol:
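Luciferase-tagged strain grown from a single colony in LB at 37°C overnight with agitation, diluted 1:10 into fresh LB and grown 2 h at 37°C to mid-log. Adjusted by OD600 to 1 × 10⁷ CFU/mL and exposed to test compound at several concentrations for 0, 30, 60 and 120 min. Viable cells quantified noninvasively by bioluminescence imaging. Mean ± SE of triplicates from two independent experiments.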

A further data set relates to S. aureus 49525_Xen36. In words: Time-kill bactericidal activity, bioluminescence. It is filed as cell-based, Staphylococcus aureus. The note with it: 30 minutes' incubation, Fig. 4. A digest of the protocol:
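Bioluminescent S. aureus Xen36 was grown from a single colony in LB overnight at 37°C with agitation. It was diluted 1:10 into fresh LB for 2 h at 37°C to mid-log phase and adjusted by OD600 to 1 × 10⁷ CFU/mL. Then 100 μL per well was exposed to a concentration series of test peptide for 30 min. Viable-cell luminescence was read by IVIS Lumina imaging (open filter, binning 4, f-stop 1, 30 s count). Results are mean ± SE of triplicates from two independent experiments.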

The test system of data set [1] is corneal epithelial scrape wounds. In words: In vivo corneal epithelial wound healing. Also noted: species or system C57BL/6 mice. A digest of the protocol: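 C57BL/6 mice (9–13 weeks) were anaesthetised with ketamine 100 mg/kg plus xylazine 10 mg/kg ip. A 2-mm diameter corneal epithelial scrape wound was made in the right eye with an Algerbrush. Then 5 μL of test peptide (2, 64 or 640 μg/mL) or PBS vehicle was applied topically immediately, 5 min later, and at 6, 12 and 18 h. Wounds were stained with 1.5 μL 1% sodium fluorescein every 6 h until closure (24 h), imaged, and their areas measured.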

Square brackets hold non-standard residues; d marks the D form. Peptide text beside a SMILES is read from it. Orn = NCCC[C@H](N)C(=O)O

Consider `NC[C@H]1O[C@H](O[C@H]2[C@H](O)[C@@H](O[C@H]3O[C@H](CO)[C@@H](O)[C@H](N)[C@H]3O)[C@H](N)C[C@@H]2N)[C@H](N)C[C@@H]1O` [tobramycin], for which, in the data set on P. aeruginosa 19660_Xen5 (60 minutes), the “bactericidal activity following 60 minutes of exposure” value was “bactericidal effects at 60 minutes”. Besides, in the data set with S. aureus 49525_Xen36, the “bactericidal activity against S. aureus” value is recorded as “neither tobramycin nor vancomycin exhibited any bactericidal effect”.

Turning to `C[C@H](NC(=O)[C@H](Cc1ccccc1)NC(=O)[C@H](C)NC(=O)[C@H](Cc1ccccc1)NC(=O)[C@H](CCCN)NC(=O)[C@H](C)NC(=O)[C@H](Cc1ccccc1)NC(=O)[C@H](CCCN)NC(=O)[C@H](CCCN)NC(=O)[C@H](C)NC(=O)[C@H](Cc1ccccc1)NC(=O)[C@H](CCCN)NC(=O)[C@H](CCCN)NC(=O)[C@H](Cc1ccccc1)NC(=O)[C@H](CCCN)NC(=O)[C@H](CCCN)NC(=O)[C@H](C)NC(=O)[C@H](Cc1ccccc1)NC(=O)[C@H](CCCN)NC(=O)[C@H](CCCN)NC(=O)[C@H](C)NC(=O)[C@@H](N)Cc1ccccc1)C(=O)N[C@@H](Cc1ccccc1)C(=O)O` [RP444] (H-FA[Orn][Orn]FA[Orn][Orn]F[Orn][Orn]FA[Orn][Orn]FA[Orn]FAFAF-OH), the “wound closure vs vehicle” value in data set [1] (at 24 hours following topical ocular administration, 2, 64 or 640 μg/mL) is “No statistically significant difference in closure”. Further, the “effect on corneal epithelial wound healing” value in data set [1] (mice, topical 5 μL RP444 2, 64 or 640 μg/mL at 0 h, 5 minutes, 6, 12, 18 hours post wound, two independent experiments, n = 7-10 mice/group) is on record as “did not affect corneal epithelial wound healing”.

For the compound `CN[C@H](CC(C)C)C(=O)N[C@H]1C(=O)N[C@@H](CC(N)=O)C(=O)N[C@H]2C(=O)N[C@H]3C(=O)N[C@H](C(=O)N[C@H](C(=O)O)c4cc(O)cc(O)c4-c4cc3ccc4O)[C@H](O)c3ccc(c(Cl)c3)Oc3cc2cc(c3O[C@@H]2O[C@H](CO)[C@@H](O)[C@H](O)[C@H]2O[C@H]2C[C@](C)(N)[C@H](O)[C@H](C)O2)Oc2ccc(cc2Cl)[C@H]1O` [vancomycin], the “bactericidal activity during the short incubation time period” value in the data set on P. aeruginosa 19660_Xen5 (2 hours) is given as “no evidence of bactericidal activity”. In the data set on S. aureus 49525_Xen36, the “bactericidal activity against S. aureus” value is “neither tobramycin nor vancomycin exhibited any bactericidal effect”.

These data come from paper PMC5730364 (Investigative Ophthalmology & Visual Science, 2017).
